According to ChEMBL document CHEMBL2016434, “Exploiting the P-1 pocket of BRCT domains toward a structure guided inhibitor design” (ACS Med Chem Lett, 2011):
Active and inactive are the calls of the source. The rule behind the calls is not given here. Non-standard residues stand in square brackets, D forms with d. Residues, ends and D or L forms follow the SMILES beside them. *: point of attachment. Benzoyl(3-Ph) = O=C(c1cccc(-c2ccccc2)c1)*; 2Nal = N[C@@H](Cc1ccc2ccccc2c1)C(=O)O; d2Nal = N[C@H](Cc1ccc2ccccc2c1)C(=O)O; Pentanoyl(5-Ph) = O=C(CCCCc1ccccc1)*; Butanoyl(4-Ph) = O=C(CCCc1ccccc1)*; Hydrocinnamoyl = O=C(CCc1ccccc1)*; pS = N[C@@H](COP(=O)(O)O)C(=O)O; X1 = O=C(C/C=C/c1ccccc1)*

Experiments:
[1] = biological target: T1, Breast cancer type 1 susceptibility protein (Homo sapiens, UniProt P38398); assay: Inhibition of BRCT domain of His-tagged BRCA1 after 1 min by competitive fluorescence polarization assay
Target sequence in this assay (P38398 whole entry, the tested form may be a part): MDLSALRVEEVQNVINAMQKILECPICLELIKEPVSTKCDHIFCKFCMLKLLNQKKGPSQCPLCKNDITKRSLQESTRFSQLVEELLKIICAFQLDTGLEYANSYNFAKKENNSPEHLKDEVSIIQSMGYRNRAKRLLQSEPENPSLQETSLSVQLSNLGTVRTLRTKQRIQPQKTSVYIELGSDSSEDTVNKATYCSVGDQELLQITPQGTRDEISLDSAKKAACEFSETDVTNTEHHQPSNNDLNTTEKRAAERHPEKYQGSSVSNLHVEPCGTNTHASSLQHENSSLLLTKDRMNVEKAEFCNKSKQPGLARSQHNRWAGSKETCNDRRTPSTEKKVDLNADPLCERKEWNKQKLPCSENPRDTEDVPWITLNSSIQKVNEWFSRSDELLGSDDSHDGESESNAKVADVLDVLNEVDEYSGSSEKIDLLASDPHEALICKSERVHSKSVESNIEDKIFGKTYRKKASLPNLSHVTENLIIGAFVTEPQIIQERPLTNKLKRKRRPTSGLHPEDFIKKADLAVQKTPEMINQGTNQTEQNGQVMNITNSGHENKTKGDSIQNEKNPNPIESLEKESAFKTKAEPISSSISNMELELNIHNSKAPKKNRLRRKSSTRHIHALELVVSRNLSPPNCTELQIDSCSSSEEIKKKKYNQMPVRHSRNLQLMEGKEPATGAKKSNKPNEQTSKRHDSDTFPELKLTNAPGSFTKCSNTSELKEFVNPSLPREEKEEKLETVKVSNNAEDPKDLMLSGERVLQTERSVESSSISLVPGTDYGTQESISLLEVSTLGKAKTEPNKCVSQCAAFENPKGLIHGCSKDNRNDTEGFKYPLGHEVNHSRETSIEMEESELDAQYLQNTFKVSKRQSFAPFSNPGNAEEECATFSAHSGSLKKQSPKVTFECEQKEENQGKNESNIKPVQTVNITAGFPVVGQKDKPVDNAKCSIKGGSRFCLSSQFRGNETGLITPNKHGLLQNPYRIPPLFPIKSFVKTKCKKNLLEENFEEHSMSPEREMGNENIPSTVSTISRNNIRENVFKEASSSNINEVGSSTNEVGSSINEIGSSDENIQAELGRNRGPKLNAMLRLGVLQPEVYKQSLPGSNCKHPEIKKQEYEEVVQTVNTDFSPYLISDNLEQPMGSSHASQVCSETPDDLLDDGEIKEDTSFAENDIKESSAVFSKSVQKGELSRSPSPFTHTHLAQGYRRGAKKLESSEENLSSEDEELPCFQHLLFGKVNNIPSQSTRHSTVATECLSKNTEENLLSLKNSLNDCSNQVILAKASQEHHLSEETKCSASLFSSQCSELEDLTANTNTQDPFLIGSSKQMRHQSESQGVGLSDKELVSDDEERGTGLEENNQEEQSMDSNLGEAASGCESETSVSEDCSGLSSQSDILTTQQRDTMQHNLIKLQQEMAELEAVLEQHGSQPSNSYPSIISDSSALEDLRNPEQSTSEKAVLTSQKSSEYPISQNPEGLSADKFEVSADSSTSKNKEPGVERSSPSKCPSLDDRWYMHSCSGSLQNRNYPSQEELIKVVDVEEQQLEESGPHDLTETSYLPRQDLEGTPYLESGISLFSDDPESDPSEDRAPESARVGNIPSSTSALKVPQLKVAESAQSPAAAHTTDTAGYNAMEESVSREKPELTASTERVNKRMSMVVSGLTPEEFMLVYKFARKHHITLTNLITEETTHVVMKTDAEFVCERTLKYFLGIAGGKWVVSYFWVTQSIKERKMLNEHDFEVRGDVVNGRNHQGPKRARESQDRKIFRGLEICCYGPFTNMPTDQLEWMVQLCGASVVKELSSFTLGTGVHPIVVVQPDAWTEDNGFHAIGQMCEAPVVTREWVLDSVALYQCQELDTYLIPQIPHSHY

[2] = biological target: T1, Breast cancer type 1 susceptibility protein; assay: Displacement of phospho-BACH1 protein from BRCT domain of BRCA1 at 0.5 to 5000 uM by PAGE analysis
Method in brief: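 Phospho-BACH1 peptide immobilized on streptavidin–agarose beads was incubated with BRCT-BRCA1 together with the competing peptide mimics. Beads were then isolated and the bound protein resolved by polyacrylamide gel electrophoresis, followed by phosphor-screen exposure. Relative band intensities were quantified, and pulldown IC50 values were obtained by curve fitting.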
Target sequence in this assay (P38398 whole entry, looked up, the tested form may be a part): as the sequence (P38398 whole entry, the tested form may be a part) above

Row | Compound | Ki [1] [nM] | Activity [2]
1 | CC(=O)N[C@@H](Cc1ccc2ccccc2c1)C(=O)N[C@@H](COP(=O)(O)O)C(=O)N1CCC[C@H]1C(=O)N[C@H](C(=O)N[C@@H](Cc1ccccc1)C(N)=O)[C@@H](C)O (Ac-[2Nal][pS]PTF-NH2) | 1240 | –
2 | CC(=O)N[C@@H](Cc1ccc2ccccc2c1)C(=O)N[C@@H](COP(=O)(O)O)C(=O)N1CCC[C@H]1C(=O)N[C@H](C(=O)N[C@@H](Cc1ccccc1)C(N)=O)C(C)C (Ac-[2Nal][pS]PVF-NH2) | 540 | –
3 | CC(=O)N[C@@H](Cc1ccc2ccccc2c1)C(=O)N[C@@H](COP(=O)(O)O)C(=O)N1CCC[C@H]1C(=O)N[C@H](C(=O)N[C@@H](Cc1ccccc1)C(=O)O)C(C)C (Ac-[2Nal][pS]PVF-OH) | 130 | –
4 | CC(=O)N[C@H](Cc1ccc2ccccc2c1)C(=O)N[C@@H](COP(=O)(O)O)C(=O)N1CCC[C@H]1C(=O)N[C@H](C(=O)N[C@@H](Cc1ccccc1)C(N)=O)[C@@H](C)O (Ac-[d2Nal][pS]PTF-NH2) | 19400 | –
5 | CC(C)[C@H](NC(=O)[C@@H]1CCCN1C(=O)[C@H](COP(=O)(O)O)NC(=O)CCc1ccccc1)C(=O)N[C@@H](Cc1ccccc1)C(=O)O (Hydrocinnamoyl-[pS]PVF-OH) | 100 | –
6 | CC(C)[C@H](NC(=O)[C@@H]1CCCN1C(=O)[C@H](COP(=O)(O)O)NC(=O)C/C=C/c1ccccc1)C(=O)N[C@@H](Cc1ccccc1)C(=O)O (X1-[pS]PVF-OH) | 40 | Active
7 | CC(C)[C@H](NC(=O)[C@@H]1CCCN1C(=O)[C@H](COP(=O)(O)O)NC(=O)c1cccc(-c2ccccc2)c1)C(=O)N[C@@H](Cc1ccccc1)C(=O)O ({Benzoyl(3-Ph)}-[pS]PVF-OH) | 80 | Active
8 | CC(C)[C@H](NC(=O)[C@@H]1CCCN1C(=O)[C@H](COP(=O)(O)O)NC(=O)CCCc1ccccc1)C(=O)N[C@@H](Cc1ccccc1)C(=O)O ({Butanoyl(4-Ph)}-[pS]PVF-OH) | 500 | –
9 | CC(C)[C@H](NC(=O)[C@@H]1CCCN1C(=O)[C@H](COP(=O)(O)O)NC(=O)CCCCc1ccccc1)C(=O)N[C@@H](Cc1ccccc1)C(=O)O ({Pentanoyl(5-Ph)}-[pS]PVF-OH) | 12000 | –
